High-throughput results (PubChem)
SENP1 FRET inh: human SENP1 catalytic domain inhibitors, primary screen, biochemical, FRET, uHTS; recombinant SENP1 catalytic domain, CyPet-SUMO1-YPet FRET cleavage; inhibition, % at 10 µM; 360,000 compounds, 0.21% hits;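 active = inhibition at least 30% at 10 µM, raw YFP signal under a set limit, fluorescence ratio 0.5 to 1.5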;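 also: 0% = enzyme with DMSO and 100% = no enzyme wells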
Target sequence (Q9P0U3 419-644 limits assumed): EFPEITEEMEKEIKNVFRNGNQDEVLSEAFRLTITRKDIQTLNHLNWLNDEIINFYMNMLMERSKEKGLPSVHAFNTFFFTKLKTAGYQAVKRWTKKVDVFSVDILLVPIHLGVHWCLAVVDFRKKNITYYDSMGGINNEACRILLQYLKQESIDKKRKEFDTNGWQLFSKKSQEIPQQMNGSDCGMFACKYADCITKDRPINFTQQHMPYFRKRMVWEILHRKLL
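Assay system: hSENP1 catalytic domain, recombinant. Amount: SENP1 enzyme, 20 pM final. Schedule: 50 min reaction, RT, dark. Technique: FRET, CFP and YFP emission. Control set: no-enzyme wells low, DMSO-plus-enzyme wells high control.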
HDAC3 inh: HDAC3 deacetylase inhibitors, primary screen, biochemical, fluorescence, cell-free homogeneous; recombinant HDAC3, fluorogenic peptide/trypsin coupled; inhibition, % at 8.3 µM; 320,000 compounds, 0.15% hits; AID 2718, 2010; in the data active = inhibition above about 26%, passing the limit was not always enough
Fh CTSL1 inh: Fasciola hepatica cathepsin L1 inhibitors, primary screen, counter-screen for PFM18AAP inhibitor project, biochemical, QFRET, fluorogenic peptide substrate. recombinant F. hepatica cathepsin L1, Z-Leu-Arg-MCA fluorescence. inhibition, % at 5.96 µM. 300,000 compounds, 0.49% hits. AID 1906, 2009;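 active = inhibition above the mean of all tested compounds plus 3 SD, set per screening campaign, cut at about 17% in these data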;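 also: 0% = plate median of test compound wells and 100% = 1 µM Z-Phe-Ala-diazomethylketone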
PfM18AAP inh: PfM18AAP inhibitors, malaria aminopeptidase, primary screen, biochemical, QFRET, recombinant enzyme; M18 aspartyl aminopeptidase (Plasmodium falciparum 3D7); 290,000 compounds, 1.2% hits; H-Glu-NHMec fluorogenic cleavage; inhibition, % at 7.35 µM;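 active = inhibition above the campaign mean inhibition over all tested compounds plus 3 SD, cut at about 28% in these data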;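 also: 0% = plate median of test compound wells and 100% = 2 mM ZnCl2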
GAA850 FXN act: FXN promoter activators, primary screen, cell-based, luciferase luminescence, HEK293 lucGAA850 | HEK293 lucGAA850 FXN promoter luciferase reporter, 24 h; percent of 10 µM SAHA response | activation, % at 6 µM | 360,000 compounds, 0.56% hits | AID 540364, 2011;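 active = activation above the average of all compounds screened plus 3 SD, cutoff fixed separately per campaign, cut at about 7.5% in these data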;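 also: 0% = DMSO wells and 100% = 10 µM SAHA wells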
AHR activator: AHR activators, primary screen, cell-based, luminescence, luciferase reporter, human; 320,000 compounds, 2.5% hits; AHR-responsive luciferase reporter cells; Aryl hydrocarbon receptor (Homo sapiens), P35869; AID 2796, 2010; activation, % at 5 µM; in the data active = activation above about 47%;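 also: 0% = vehicle wells and 100% = reference agonist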
An asterisk follows results filed as active; nt = no result shown. In the library only some 4.2% were active in any assay of this set; here they are far more common.

SMILES	SENP1 FRET inh	HDAC3 inh	Fh CTSL1 inh	PfM18AAP inh	GAA850 FXN act	AHR activator
COc1ccc(-n2nc3cc(C)c(N)c(Br)c3n2)cc1	-5	-3	2	-1	7	49*
COc1ccccc1/C=C/C(=O)N1CCC(c2ccccc2)C1 (centres undefined)	0	-5	3	-1	7	66*
Cc1cc(C)cc(NC(=S)Nc2cccc3ccccc23)c1	-14	0	0	4	-1	69*
CCOc1ccccc1C(=O)NC(C)c1ccc2c(c1)OCO2 (centres undefined)	0	3	-5	6	-2	52*
COc1ccccc1Nc1cc2cc(Br)ccc2c(=O)[nH]1	-76	2	47*	nt	-2	19
COc1ccc(CN2CC(C(=O)NCCCN3CCCCCC3)CC2=O)cc1 (centres undefined)	-10	-12	0	-14	0	-1
Cc1ccc(NC(=S)Nc2cccc3ccccc23)cc1	-35	-3	-3	5	-1	8
CCOC(=O)CSc1ccc2ccccc2n1	1	7	-4	-14	0	-2
CC(=O)c1cccc(Nc2nc(-c3sc(N)nc3C)cs2)c1	0	7	-2	18	2	49*
Cc1ccc(O)c(Nc2ncnc3ccc([N+](=O)[O-])cc23)c1	-1	-11	-3	-9	-3	50*
CN(C)C(=O)CCc1ccc2c3c([nH]c2c1)[C@]1(C)[C@@H](C(=O)N2CCCCC2)C[C@H](CC(=O)NCCCn2ccnc2)C(=O)N1CC3	0	nt	nt	nt	-1	nt
Cc1cc(/C=C(\C#N)c2nc3ccccc3[nH]2)c(C)n1C	-43	2	6	8	2	55*
Cc1c(C(=O)NCc2ccc3c(c2)OCCO3)sc(=O)n1Cc1ccccc1C(F)(F)F	-4	nt	nt	nt	-1	nt
COc1cccc(CC2(CO)CCN(Cc3ccc4cccc(F)c4n3)CC2)c1	-17	-4	-1	6	2	11
Cc1cc(SCCC(=O)O)nc2ccccc12	-1	-7	-1	30*	0	1
CC(=O)c1cccc(Nc2nc(-c3ccccc3)nc3ccccc23)c1	1	2	5	-14	-1	45
NC1=NC(=Nc2ccccc2)c2ccccc21	-1	6	2	-1	2	-5
CCOC(=O)Cn1cc(Cn2c3ccccc3c(=O)n2C(C)C)nn1	2	nt	nt	nt	nt	nt
O=C(O)c1cccc([N+](=O)[O-])c1C(=O)Nc1ccc2ccccc2c1	-5	5	-1	1	2	60*
COc1cc(/C=C/c2nnc3c4ccccc4ncn23)cc(OC)c1OC	-2	-2	2	0	-1	45
O=C(c1ccc(N2CCCC2=O)cc1)N1CCN(c2cccc(C(F)(F)F)c2)CC1	2	nt	nt	nt	0	nt
CCc1ccc(NC(=O)[C@H](Cc2ccccc2)NC(=O)C2CCN(C(=O)[C@@H](N)CC(C)C)CC2)cc1	3	3	-29	-3	0	0
N#CCCN(Cc1ccccc1)C(C(=O)NC1CCCCC1)c1cc2ccccc2o1 (centres undefined)	1	nt	nt	nt	nt	nt
COc1ccc(CC(=O)N/N=C/c2cc(Br)cs2)cc1OC	1	0	-10	-2	0	0
c1ccc2sc(-c3ccc4c(c3)OCO4)nc2c1	-1	-20	0	-2	-1	65*
SMILES	SENP1 FRET inh	HDAC3 inh	Fh CTSL1 inh	PfM18AAP inh	GAA850 FXN act	AHR activator
CN(C)Cc1cc(O)c(CN(C)C)cc1O	32*	3	5	28	2	-1
O=C(Cn1c(SCC(=O)NC2CCCC2)nnc1-c1ccncc1)Nc1ccc2c(c1)OCO2	-1	-4	2	-1	1	66*
COCC(=O)Nc1nc(-c2ccccc2)ns1	0	-4	-5	0	2	47*
Fc1ccc(-c2csc(Nc3ccccn3)n2)c(F)c1	1	6	-2	4	6	78*
CN(C)C=Nc1ccc2nc3c(cc2c1)[nH]c1ccccc13	-24	-13	7	-6	9.2*	71*
O=C(NN1C(=O)/C(=C/c2ccc(O)cc2)SC1=S)c1cccc(O)c1	70	8	20*	15	1	-3
O=C(Nc1cc(Cl)ccc1-n1cncn1)c1ccco1	-2	-3	-8	0	2	32
COc1ccc(C2=NN(C(N)=S)C(c3ccccc3)C2)cc1 (centres undefined)	0	5	55*	2	3	4
CNc1cc(-c2cc(OC)ccc2OC)ncn1	2	nt	nt	nt	1	nt
COc1ccc(/C=C2\SC(=S)N(CCCC(=O)NNC(=O)c3ccccc3O)C2=O)cc1	2	1	3	1	-12	-2
CCOC(=O)Cc1cc(-c2ccccc2)nc2ccc3ccccc3c12	2	0	-2	-4	3	93*
Cc1cc(/C=N/NC(=O)c2cc3ccccc3o2)c(C)n1C	-11	0	-1	30*	-1	14
Oc1[nH]c2ccccc2c1C=Nc1ccc2c(c1)OCO2	-85	0	7	7	5	58*
Cn1c(O)c(N=Nc2ccc(F)cc2)c2ccccc21	1	8	0	0	4	44
COc1cccc(C(=O)N2CCC[C@H]2C(=O)N2CCC[C@H]2C(=O)NCc2ccccn2)c1	1	nt	nt	nt	nt	nt
Cn1c(=O)cc(SCC(=O)Nc2ccccn2)c2ccccc21	nt	3	3	-8	nt	62*
O=C(CCNC(=O)c1ccccc1Cl)NNC(=O)c1ccccc1O	1	1	-2	nt	1	68*
CN1C(=O)/C(=C/c2ccc(OCc3ccc(F)cc3)cc2)N(C)C1=S	-132	-5	0	3	0	-2
Cc1nc(C)c(C(=O)Nc2ccccc2)s1	2	8	-1	-5	4	0
COC1=CC(=O)OC(c2ccccc2)C1 (centres undefined)	2	nt	nt	nt	nt	nt
COC(=O)c1ccc2c(c1)NC(=O)c1ccccc1S2	-2	-2	-4	4	0	0
C[C@@H]1CN([C@H](C)CO)C(=O)CCCn2nncc2CO[C@H]1CN(C)C(=O)NC1CCCCC1	0	nt	nt	nt	-1	nt
CCCCS(=O)(=O)N1CCN(S(=O)(=O)c2ccc(Cl)s2)CC1	0	-3	-1	2	0	-6
c1ccc(-n2ncc3c2ncn2nnnc32)cc1	-2	-4	0	-5	1	3
C=CCn1c(SCC(C)=O)nc2scc(-c3ccco3)c2c1=O	-14	-4	23*	-44	1	3
